Results as given in PubChem BioAssay AID2363 (The Scripps Research Institute Molecular Screening Center, 2010).

Molecular target: Protein phosphatase methylesterase 1 (Homo sapiens) (UniProt Q9Y570)
Test: cellular PME-1 inhibition of PP2A demethylation, late-stage follow-up, orthogonal assay for PME-1 inhibitor project, HeLa cells, demethylated PP2A western blot (AID 2363)
Conditions: demethylated PP2A western blot chemiluminescence, stronger effect = higher value
Procedure, shortened: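 Test system – HeLa cells in culture with endogenous PME-1 · Reagent – endogenous PP2A · Dosing – two single compound doses, 5 µM and 20 µM · Times – cell treatment at 37 °C · Detection – SDS-PAGE immunoblot with HRP antibody against demethylated PP2A C-terminus, chemiluminescence · Read-out – % inhibition of PP2A demethylation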

[1] = PP2A demethylation inhibition, at 20 µM

Protein phosphatase methylesterase 1 (Homo sapiens), sequence (Q9Y570 whole entry, looked up): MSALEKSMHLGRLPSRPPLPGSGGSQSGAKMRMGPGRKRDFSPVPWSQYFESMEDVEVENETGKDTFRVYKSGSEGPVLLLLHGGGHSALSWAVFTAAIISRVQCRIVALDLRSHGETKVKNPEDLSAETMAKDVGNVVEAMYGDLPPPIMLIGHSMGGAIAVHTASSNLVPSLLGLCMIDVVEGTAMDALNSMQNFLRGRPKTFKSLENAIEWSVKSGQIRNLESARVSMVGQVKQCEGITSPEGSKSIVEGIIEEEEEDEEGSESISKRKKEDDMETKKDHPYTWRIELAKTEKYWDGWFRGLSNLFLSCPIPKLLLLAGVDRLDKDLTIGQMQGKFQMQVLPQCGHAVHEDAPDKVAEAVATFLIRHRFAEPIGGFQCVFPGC

How did the inhibition [1] turn out when `N#C/C(=C\c1cccn1S(=O)(=O)c1cccc(C#N)c1)S(=O)(=O)c1ccc(F)cc1` was run?
Its inhibition is 95%.

And the inhibition (at 5 µM)?
Its inhibition is 60%.

What does the source list for `N#C/C(=C\c1cccn1S(=O)(=O)c1cccc([N+](=O)[O-])c1)S(=O)(=O)c1ccc(F)cc1`?
inhibition [1]: 98%; inhibition (at 5 µM): 65%
